These results are taken from ChEMBL document CHEMBL1124863, “Antiandrogenic steroidal sulfonylpyrazoles” (1990).

The term ED50 denotes the dose that gives a 50% effect, or the effect in half of the subjects.

For one experiment, the species on record is Rattus norvegicus. The experiment is described as follows: Antiandrogenic activity as the dose required to inhibit testosterone propionate-induced rat ventral prostate weight gain in castrated immature rat by 50%. The class given is functional, Prostate gland. A digest of the protocol: (§1)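 Weanling male Sprague-Dawley rats castrated; dosing began 1 week later, grouped by body weight. […] Rats weighed and killed the next day; ventral prostate removed, blotted, weighed. ED50 read graphically as dose halving TP-stimulated prostate weight gain.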

Experiment [1] has as its target T1, Androgen receptor (Rattus norvegicus) (UniProt P15207).
T1 sequence (whole entry): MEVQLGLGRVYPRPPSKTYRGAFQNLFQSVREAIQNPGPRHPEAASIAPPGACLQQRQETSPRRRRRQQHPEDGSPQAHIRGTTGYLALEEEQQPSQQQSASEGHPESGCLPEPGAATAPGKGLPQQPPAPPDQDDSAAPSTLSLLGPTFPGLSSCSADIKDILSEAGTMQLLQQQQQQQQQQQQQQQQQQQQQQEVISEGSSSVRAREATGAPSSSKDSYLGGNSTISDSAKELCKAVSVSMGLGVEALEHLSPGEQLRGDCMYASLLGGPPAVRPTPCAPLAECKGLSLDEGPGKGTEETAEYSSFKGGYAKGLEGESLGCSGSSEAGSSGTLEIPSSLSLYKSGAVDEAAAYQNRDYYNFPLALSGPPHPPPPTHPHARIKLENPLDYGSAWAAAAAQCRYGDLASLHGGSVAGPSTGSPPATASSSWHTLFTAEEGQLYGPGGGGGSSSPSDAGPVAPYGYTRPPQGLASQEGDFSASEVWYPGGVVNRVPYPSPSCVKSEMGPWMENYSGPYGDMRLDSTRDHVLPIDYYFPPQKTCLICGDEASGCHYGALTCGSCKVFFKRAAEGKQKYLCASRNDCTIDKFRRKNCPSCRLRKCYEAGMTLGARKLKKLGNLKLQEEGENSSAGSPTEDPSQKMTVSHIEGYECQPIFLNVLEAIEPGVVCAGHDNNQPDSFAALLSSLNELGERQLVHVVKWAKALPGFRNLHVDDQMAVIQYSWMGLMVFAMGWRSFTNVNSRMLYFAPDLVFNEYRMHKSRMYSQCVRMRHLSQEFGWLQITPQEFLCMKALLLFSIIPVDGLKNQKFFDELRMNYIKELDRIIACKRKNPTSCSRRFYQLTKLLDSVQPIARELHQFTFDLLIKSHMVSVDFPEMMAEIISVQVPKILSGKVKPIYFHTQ
As to conditions: Prostate gland.

Experiment [2] concerns the target T1, Androgen receptor (Rattus norvegicus). Nature of the experiment: Anti-androgenic activity, inhibition of testosterone propionate induced rat ventral prostate (castrated immature rat) weight gain. The format is functional. To be noted: Prostate gland. Put shortly: as §1
Where [3] appears, read: Rattus norvegicus, Prostate gland, read-out: ED50.

Calls of active or inactive are those of the source. No cut-off for these calls is given here. Bounds are passed on as bounds.

Regarding `C[C@]12CCC3C(CC[C@H]4Cc5nn(S(C)(=O)=O)cc5C[C@]34C)C1CC[C@@H]2O` (stereo partly specified), in the experiment listed under Rattus norvegicus (setting [3]), the median effective dose (ED50) was above 100 mg/kg.
On to `C[C@]12CCC3C(CC[C@H]4Cc5nn(S(C)(=O)=O)cc5C[C@]34C)C1CCC2=O` (stereo partly specified), for which the ED50 in the experiment listed under Rattus norvegicus (setting [3]) came to 100 mg/kg. Moreover, the Increase result in experiment [1] is “inactive”.
Taken in the same sequence, the figures for `CC1=C2CCC3C(CC[C@@]4(C)C3CC[C@]4(C)O)[C@@]2(C)Cc2cn(S(C)(=O)=O)nc21` (stereo partly specified) were 3 mg/kg and “inactive”.
Regarding `C#C[C@]1(O)CCC2C3CCC4=C(C)c5nn(S(C)(=O)=O)cc5C[C@]4(C)C3CC[C@@]21C` (stereo partly specified), the ED50 in the experiment filed under Rattus norvegicus (setting [3]) was 14 mg/kg. The Increase entry in experiment [1] is “inactive”.
Turning to `C#C[C@]1(O)CCC2C3CC[C@H]4Cc5nn(S(=O)(=O)CC)cc5C[C@]4(C)C3CC[C@@]21C` (stereo partly specified), the ED50 in the experiment filed under Rattus norvegicus (setting [3]) is 100 mg/kg.
Regarding `C[C@]12Cc3cn(S(C)(=O)=O)nc3C=C1CCC1C2CC[C@@]2(C)C1CC[C@@H]2O` (stereo partly specified), the ED50 in the experiment filed under Rattus norvegicus (setting [3]) was above 100 mg/kg.
As for `CC(O)(CS(=O)(=O)c1ccc(F)cc1)C(=O)Nc1ccc(C#N)c(C(F)(F)F)c1` (stereo unspecified) [BICALUTAMIDE], the median effective dose (ED50) in the experiment listed under Rattus norvegicus (setting [3]) was determined as 4 mg/kg.
As to `C#C[C@]1(O)CCC2C3CC[C@H]4Cc5nn(S(=O)(=O)C(C)C)cc5C[C@]4(C)C3CC[C@@]21C` (stereo partly specified), in the experiment filed under Rattus norvegicus (setting [3]), the ED50 is above 100 mg/kg.
Consider `C#C[C@]1(O)CC[C@H]2[C@@H]3CC[C@H]4Cc5nn(S(C)(=O)=O)cc5C[C@]4(C)[C@H]3CC[C@@]21C` (stereo in doubt; 28) [ZANOTERONE], for which the ED50 in the experiment filed under Rattus norvegicus came to 40 mg/kg.
In the case of `C#C[C@]1(O)CCC2C3CC[C@H]4Cc5nn(S(=O)(=O)CCC)cc5C[C@]4(C)C3CC[C@@]21C` (stereo partly specified), the ED50 in the experiment filed under Rattus norvegicus (setting [3]) was below 100 mg/kg.
As for `C#C[C@]1(O)CCC2C3CCC4=Cc5nn(S(C)(=O)=O)cc5C[C@]4(C)C3CC[C@@]21C` (stereo partly specified), the median effective dose (ED50) in the experiment filed under Rattus norvegicus (setting [3]) was below 100 mg/kg. Further, the Increase result in experiment [1] is “inactive”.
For the compound `C#C[C@]1(O)CC[C@H]2[C@@H]3CC[C@H]4Cc5nn(S(C)(=O)=O)cc5C[C@]4(C)[C@H]3CC[C@@]21C` (stereo in doubt; 28), the Increase result in experiment [1] is “inactive”.
For the compound `C[C@]12Cc3cn(S(C)(=O)=O)nc3C=C1CCC1C2CC[C@@]2(C)C1CC[C@]2(C)O` (stereo partly specified), the median effective dose (ED50) in the experiment listed under Rattus norvegicus (setting [3]) amounted to 16 mg/kg. For the same compound, the Increase result in experiment [1] was “inactive”.
With `C#C[C@]1(O)CCC2C3CCC4=C(Cl)c5nn(S(C)(=O)=O)cc5C[C@]4(C)C3CC[C@@]21C` (stereo partly specified), the ED50 in the experiment listed under Rattus norvegicus (setting [3]) is above 100 mg/kg.
In turn, `C=C[C@]1(O)CCC2C3CC[C@H]4Cc5nn(S(C)(=O)=O)cc5C[C@]4(C)C3CC[C@@]21C` (stereo partly specified) had a 50% effective dose (ED50) in experiment [2] of 33 mg/kg. In addition, the Increase entry in experiment [1] is “inactive”.
Consider `C#C[C@]1(O)CC[C@H]2[C@@H]3CC[C@H]4Cc5nn(S(C)(=O)=O)cc5C[C@]4(C)[C@H]3CC[C@@]21C` (stereo in doubt; 1), for which, in experiment [1], the Increase result was “inactive”.
Turning to `CC[C@]1(O)CCC2C3CC[C@H]4Cc5nn(S(C)(=O)=O)cc5C[C@]4(C)C3CC[C@@]21C` (stereo partly specified), in the experiment listed under Rattus norvegicus (setting [3]), the ED50 was 41 mg/kg. Further, the Increase result in experiment [1] is “inactive”.
Consider `CC(=O)O[C@]1(C(C)=O)CC[C@H]2[C@@H]3C=C(Cl)C4=CC(=O)[C@@H]5C[C@@H]5[C@]4(C)[C@H]3CC[C@@]21C` [CYPROTERONE ACETATE], for which the ED50 in the experiment filed under Rattus norvegicus (setting [3]) worked out at 18 mg/kg.
As to `C#C[C@]1(O)CCC2C3CC[C@H]4Cc5n[nH]cc5C[C@]4(C)C3CC[C@@]21C` (stereo partly specified), in the experiment listed under Rattus norvegicus (setting [3]), the ED50 is 50 mg/kg.
Turning to `CC(C)C(=O)Nc1ccc([N+](=O)[O-])c(C(F)(F)F)c1` [FLUTAMIDE], in the experiment filed under Rattus norvegicus (setting [3]), the 50% effective dose (ED50) is 5 mg/kg.
For `C#C[C@]1(O)CCC2C3CC[C@H]4Cc5c(c[nH][n+]5S(C)(=O)=O)C[C@]4(C)C3CC[C@@]21C` (stereo partly specified), the 50% effective dose (ED50) in the experiment listed under Rattus norvegicus (setting [3]) was above 100 mg/kg. For the same compound, the Increase entry in experiment [1] was “inactive”.
For the compound `C#C[C@]1(O)CC[C@H]2[C@@H]3CC[C@H]4Cc5nn(S(C)(=O)=O)cc5C[C@]4(C)[C@H]3CC[C@@]21C` (stereo in doubt; 1) [ZANOTERONE], the median effective dose (ED50) in the experiment filed under Rattus norvegicus was 15 mg/kg.
Take `C#C[C@]1(O)CCC2C3CC[C@H]4Cc5nn(S(=O)(=O)CCCC)cc5C[C@]4(C)C3CC[C@@]21C` (stereo partly specified): the median effective dose (ED50) in the experiment listed under Rattus norvegicus (setting [3]) is above 100 mg/kg.
With `C[C@]1(O)CCC2C3CC[C@H]4Cc5nn(S(C)(=O)=O)cc5C[C@]4(C)C3CC[C@@]21C` (stereo partly specified), in the experiment filed under Rattus norvegicus (setting [3]), the median effective dose (ED50) turned out to be 10 mg/kg. In addition, the Increase entry in experiment [1] is “inactive”.
Take `CC(=O)[C@@]1(O)CC[C@H]2[C@@H]3C=C(Cl)C4=CC(=O)[C@@H]5C[C@@H]5[C@]4(C)[C@H]3CC[C@@]21C` [CYPROTERONE]: the 50% effective dose (ED50) in the experiment filed under Rattus norvegicus (setting [3]) was 87 mg/kg.
In the case of `CC(C)(O)C(=O)Nc1ccc([N+](=O)[O-])c(C(F)(F)F)c1` [HYDROXYFLUTAMIDE], in the experiment filed under Rattus norvegicus (setting [3]), the ED50 is 4 mg/kg. For the same compound, the Increase entry in experiment [1] is “inactive”.
